Screens: PubChem, several laboratories
Only some compounds are listed: those with a hit (about 1.4% of all), similar ones and a draw of the others.
PG9 binder: binders of HIV-1 gp120 antibody PG9, primary screen, biochemical, TR-FRET | HIV-1 gp120 / PG9 antibody interaction | TR-FRET gp120-PG9 antibody binding | inhibition, % at 6.7 µM | hit rate 0.43% among 360,000 | AID 624416, 2012; in the data active means inhibition above about 8.5%
NR1D1 modulator: modulators of Rev-erb alpha DNA binding, primary screen, biochemical, FITC-DNA, fluorescence polarization, uHTS; activity, % at 10 µM; Nuclear receptor subfamily 1 group D member 1 (Homo sapiens), P20393; Rev-erbα–FITC-DNA binding, 90 min; hit rate 0.79% among 370,000;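 active means activity above about 14%, limit read from the data; passing the limit was not always enough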;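 further: 0% = DMSO wells with 35 nM protein and 100% = DMSO wells with 750 nM protein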
Target sequence (P20393 whole entry, looked up): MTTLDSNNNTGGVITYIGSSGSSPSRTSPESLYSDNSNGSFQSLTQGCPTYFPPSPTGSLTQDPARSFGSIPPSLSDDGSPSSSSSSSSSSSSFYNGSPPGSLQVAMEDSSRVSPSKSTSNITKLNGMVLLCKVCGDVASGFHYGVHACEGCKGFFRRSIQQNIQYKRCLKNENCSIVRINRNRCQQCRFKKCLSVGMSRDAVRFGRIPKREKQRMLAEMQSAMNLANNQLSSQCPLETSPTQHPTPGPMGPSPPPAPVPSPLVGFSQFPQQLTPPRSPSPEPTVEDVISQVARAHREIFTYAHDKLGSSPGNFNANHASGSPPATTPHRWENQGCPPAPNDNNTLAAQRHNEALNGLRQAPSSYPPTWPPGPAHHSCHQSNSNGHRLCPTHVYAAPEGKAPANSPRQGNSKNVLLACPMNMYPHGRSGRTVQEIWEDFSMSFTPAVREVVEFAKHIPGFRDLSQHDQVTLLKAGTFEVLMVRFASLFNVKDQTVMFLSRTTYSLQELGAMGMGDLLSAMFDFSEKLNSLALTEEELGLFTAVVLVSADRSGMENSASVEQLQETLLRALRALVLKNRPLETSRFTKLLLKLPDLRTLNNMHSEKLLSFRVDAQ
NR2E3 ag-1: NR2E3 agonists in two-hybrid cells, primary screen, cell-based, luminescence, CHO-S, Gal4-NCOR/VP16-NR2E3. luciferase. inhibition of corepressor binding, % at 3.98 µM. hit rate 0.35% among 360,000;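 active means inhibition above the mean of all tested compounds plus 3 SD, cut at about 70% in these data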;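 further: 0% = DMSO with NR2E3 transfected cells and 100% = cells lacking NR2E3 construct; higher means lower luciferase signal from less NR2E3 corepressor binding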
NR2E3 ag-2: inhibitors of NR2E3-RetCOR corepressor binding, primary screen, NR2E3 agonist project, biochemical, TR-FRET, GST-NR2E3, biotin-RetCOR. hit rate 0.12% among 320,000. inhibition of corepressor binding, % at 4.78 µM. Photoreceptor-specific nuclear receptor (Homo sapiens), Q9Y5X4. 1536-well;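 active means percent inhibition above the cutoff of mean plus 3 SD of all tested compounds, set per screening campaign, cut at about 20% in these data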;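 further: 0% = DMSO wells and 100% = biotin wells as full block of FRET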
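Material: NR2E3–RetCOR corepressor complex / Incubation: Compound–protein incubation for 5 h at 4 °C / Dosing: compound at 4.8 µM, single dose / Detection: time-resolved FRET / Benchmarks: high control biotin, low control 0.6% DMSO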
PG9 bind confirm: binders of anti-gp120 antibody PG9, confirmation, biochemical, TR-FRET | shares compounds with PG9 binder | TR-FRET PG9 antibody binding | inhibition, % at 6.7 µM | hit rate 90% among 1,500; in the data active means inhibition above about 9%
PGV04 Ab binding: binders of control antibody PGV04, counter-screen for PG9 antibody binder project, biochemical, TR-FRET, distinct HIV envelope site | TR-FRET PGV04 antibody-gp120 binding | inhibition, % at 6.7 µM | shares compounds with PG9 binder | hit rate 95% among 1,500; in the data active means inhibition above about 9.5%
PG9 bind DR: small-molecule binders of antibody PG9, dose response, biochemical, TR-FRET, HIV-1 gp120 antibody | shares compounds with PG9 binder | AID 651848, 2012 | IC50, µM | 95 tested, under 10 active | TR-FRET PG9 antibody-gp120 binding inhibition; in the data active means IC50 below about 10 µM
PGV04 binding DR: binders of control antibody PGV04, dose response, counter-screen for PG9 antibody binder project, biochemical, TR-FRET, distinct HIV envelope site | shares compounds with PG9 binder | TR-FRET binding to control antibody PGV04 | IC50, µM | hit rate 20% among 95
PG126 binding DR: binders of control antibody PG126, dose response, counter-screen for PG9 antibody binder project, biochemical, TR-FRET, distinct HIV envelope site; shares compounds with PG9 binder; hit rate 20% among 95; TR-FRET binding to antibody PG126, counterscreen; IC50, µM
Active calls of the source: *. Unless noted, no stated cut-off is given here; in the data, active means IC50 below about 9 µM; inactive means the rest.

COc1ccc(Br)cc1-c1nc(CCl)cs1 was read as PG9 binder 10*, NR1D1 modulator 6, NR2E3 ag-1 1, NR2E3 ag-2 13, PG9 bind confirm 16* and PGV04 Ab binding 20*.
Screening O=S(=O)(c1ccc(F)c(F)c1F)N1CCN(c2ncnc3sccc23)CC1 returned PG9 binder 11*, NR1D1 modulator 0, NR2E3 ag-1 22, PG9 bind confirm 8 and PGV04 Ab binding 16*.
For CN(C)c1ccc(-c2cccc(C3CC=CC4C3C(=O)N(Cc3ccccc3)C4c3ccc4ccccc4c3)c2)cc1 (centres undefined) the results were PG9 binder 26*, NR1D1 modulator 9, NR2E3 ag-1 -51, NR2E3 ag-2 0, PG9 bind confirm 36* and PGV04 Ab binding 48*.
Screening Cc1ccc2cc(CN(c3ccccc3C)S(=O)(=O)c3ccccc3)c(=O)[nH]c2c1 returned PG9 binder 14*, NR1D1 modulator -1, NR2E3 ag-1 -17, NR2E3 ag-2 2, PG9 bind confirm 26* and PGV04 Ab binding 45*.
COc1ccc2[nH]c3c(Cl)ncnc3c2c1 was read as PG9 binder -1, NR1D1 modulator 6, NR2E3 ag-1 23 and NR2E3 ag-2 1.
`CC(=O)Nc1ccc(C(=O)COC(=O)Cc2ccsc2)c(F)c1` gave PG9 binder -3, NR1D1 modulator 9 and NR2E3 ag-1 11.
For O=C(NNCc1ccccc1)c1ccccn1 the results were PG9 binder -1, NR1D1 modulator 2 and NR2E3 ag-1 -56.
Screening CCc1c(C)nc2c(Br)cccc2c1SCCC#N returned PG9 binder 9.6*, NR1D1 modulator 13, NR2E3 ag-1 -28, NR2E3 ag-2 1, PG9 bind confirm 13* and PGV04 Ab binding 19*.
For O=[N+]([O-])c1cc([N+](=O)[O-])c2oc(-c3ccccc3)c(Br)c2c1O the results were NR2E3 ag-1 100*.
`Cc1cc(NC(=O)COc2ccc3c(C)c(C)c(=O)oc3c2)no1` gave PG9 binder -2, NR1D1 modulator -1 and NR2E3 ag-1 -3.
O=C(NN=C(Cc1ccccc1)Cc1ccccc1)C1CC1 was read as PG9 binder 1, NR1D1 modulator -1, NR2E3 ag-1 -15 and NR2E3 ag-2 2.
CC(OC(=O)c1cc2sccc2n1C)C(=O)NCc1cccs1 (centres undefined) was read as PG9 binder -1, NR1D1 modulator -3, NR2E3 ag-1 7 and NR2E3 ag-2 -1.
Screening CC(=O)c1ccc(N2CCN(S(=O)(=O)c3ccc4c(c3)NC(=O)CC(=O)N4)CC2)cc1 returned PG9 binder 13*, NR1D1 modulator 7, NR2E3 ag-1 -44, NR2E3 ag-2 1, PG9 bind confirm 17* and PGV04 Ab binding 30*.
For CCOC(=O)N1CCN(c2ncnc3c2[nH]c2ccc(OC)cc23)CC1 the results were PG9 binder -1, NR1D1 modulator -2, NR2E3 ag-1 10 and NR2E3 ag-2 1.
`Nc1nc(-c2ccc(Cl)cc2)nnc1-c1ccc(Br)cc1` gave PG9 binder 13*, NR1D1 modulator 11, NR2E3 ag-1 -52, NR2E3 ag-2 0, PG9 bind confirm 16* and PGV04 Ab binding 58*.
Cc1ccnc(N2CCC(C(=O)Nc3ccc4c(c3)CCC4)CC2)n1 was read as PG9 binder 37*, NR1D1 modulator -1, NR2E3 ag-1 -1, NR2E3 ag-2 3, PG9 bind confirm 44* and PGV04 Ab binding 61*.
`CCOc1ccc(NC(=O)CCC(=O)c2ccc(Br)cc2)cc1` gave PG9 binder 16*, NR1D1 modulator 1, NR2E3 ag-1 -47, NR2E3 ag-2 7, PG9 bind confirm 18* and PGV04 Ab binding 22*.
For CCCCc1nc2sc3c(SCC(=O)NCc4ccco4)ncnc3c2c2c1CCC2 the results were PG9 binder 84*, NR1D1 modulator 6, NR2E3 ag-1 -8, NR2E3 ag-2 7, PG9 bind confirm 87*, PGV04 Ab binding 82*, PG9 bind DR 3.3*, PGV04 binding DR 1.5* and PG126 binding DR 1.7*.
COC(=O)c1cccc(Nc2cc(C)nc(-c3ccccc3O)n2)c1 was read as PG9 binder 0, NR1D1 modulator 12, NR2E3 ag-1 7 and NR2E3 ag-2 -1.
Screening Cc1ccc(NC(=O)CCNC(=O)c2ccccc2Cl)cc1S(=O)(=O)N1CCCCCC1 returned PG9 binder 3, NR1D1 modulator 4, NR2E3 ag-1 5 and NR2E3 ag-2 0.
For Cc1sc2ncnc(N3CCC(C(=O)Nc4ccc(Br)cc4Br)CC3)c2c1C the results were PG9 binder 23*, NR1D1 modulator 20, NR2E3 ag-1 6, NR2E3 ag-2 -3, PG9 bind confirm 44* and PGV04 Ab binding 70*.
For CN1CCN(C(=O)/C(=C/c2cccs2)NC(=O)c2ccco2)CC1 the results were PG9 binder 1, NR1D1 modulator -5, NR2E3 ag-1 15 and NR2E3 ag-2 3.
Screening Cc1cc(=O)n(C(C)c2ccccc2)n1C(C)c1ccccc1 (centres undefined) returned PG9 binder 3, NR1D1 modulator 4 and NR2E3 ag-1 -6.
Brc1ccc(Br)c2cnccc12 was read as PG9 binder 13*, NR1D1 modulator 18, NR2E3 ag-1 -41, PG9 bind confirm 26* and PGV04 Ab binding 35*.
